# Measurements as given in ChEMBL document CHEMBL1121966, “(2R*,3S*)-1-[125I]Iodo-2,3-bis(4-hydroxyphenyl)pentane ([125I]iodonorhexestrol) and (2R*,3S*)-1-[77Br]Bromo-2,3-bis(4-hydroxyphenyl)pentane ([77Br]bromonorhexestrol), two gamma-emitting estrogens that show receptor-mediated uptake by target tissues in vivo” (1982).
# How the values were obtained:
# [1] = species on record: Rattus norvegicus; test: Percent injected dose per gram esophagus at 3h; type: functional
# How it was run: (§1)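 Dual-label study in immature 25-day female Sprague-Dawley rats (ca. 50 g). Each received 2 μCi [77Br]bromo tracer (≤1.25 pmol/dose) and 2 μCi 16α-[125I]iodoestradiol (2 pmol/dose) by tail or jugular vein, in ethanol diluted with saline/rat serum 1:1. Rats were killed at 3 or 6 h; blood and 11 tissues were weighed and counted. Five rats per time point; mean ± SD.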
# [2] = species on record: Rattus norvegicus; test: Percent injected dose per gram esophagus at 6 hr; type: functional; how it was run: as §1
# [3] = species on record: Rattus norvegicus; test: Percent injected dose per gram kidney at 1 hr; type: functional
# How it was run: (§2)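 Immature (25-day, ca. 50 g) Sprague-Dawley female rats received an iv injection (jugular or tail vein) of HPLC-purified tracer in ethanol plus 0.9% NaCl/rat serum 1:1. Doses were 2 μCi [125I]iodo tracer (≤15 pmol), or 2 μCi [77Br]bromo tracer (≤1.25 pmol) with 2 μCi 16α-[125I]iodoestradiol. Animals were killed at 1 h; blood and tissues were weighed and γ-counted. Blocking: coinjected unlabeled estradiol, 9 μg (iodo) or 18 μg (bromo). Mean ± SD.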
# [4] = species on record: Rattus norvegicus; test: Percent injected dose per gram kidney at 1 hr with unlabeled estradiol; type: functional; how it was run: as §2
# [5] = species on record: Rattus norvegicus; test: Percent injected dose per gram kidney at 3h; type: functional; how it was run: as §1
# [6] = species on record: Rattus norvegicus; test: Percent injected dose per gram liver at 1 hr; type: functional
# How it was run: (§3)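 Immature (25 day) female Sprague-Dawley rats (ca. 50 g) were dosed iv (jugular or tail vein) in ethanol plus 0.9% NaCl/rat serum (1:1). Doses were 2 μCi of [125I]iodonorhexestrol (≤15 pmol/dose), or 2 μCi each of [77Br]bromonorhexestrol (≤1.25 pmol/dose) and 16α-[125I]iodoestradiol (2 pmol/dose). Rats were killed at 1, 3 or 6 h; blood and tissues were weighed and γ-counted. Thyroid weight assumed 0.005 g/100 g body weight. Mean ± SD.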
# [7] = species on record: Rattus norvegicus; test: Percent injected dose per gram liver at 1 hr with unlabeled estradiol; type: functional
# How it was run: (§4)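 Same iv biodistribution in immature female rats, killed at 1 h, with unlabeled estradiol coinjected to block receptor uptake: 9 μg with [125I]iodonorhexestrol (3 rats), 18 μg with the [77Br]bromonorhexestrol/16α-[125I]iodoestradiol pair (5 rats). Tissue and blood radioactivity were counted as % injected dose/g and tissue-to-blood ratio.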
# [8] = species on record: Rattus norvegicus; test: Percent injected dose per gram liver at 3h; type: functional; how it was run: as §3
# [9] = species on record: Rattus norvegicus; test: Percent injected dose per gram liver at 6 hr; type: functional; how it was run: as §3
# [10] = species on record: Rattus norvegicus; test: Percent injected dose per gram lung at 1 hr; type: functional; how it was run: as §3
# [11] = species on record: Rattus norvegicus; test: Percent injected dose per gram lung at 1 hr with unlabeled estradiol; type: functional; how it was run: as §4
# [12] = species on record: Rattus norvegicus; test: Percent injected dose per gram lung at 3h; type: functional; how it was run: as §3
# [13] = species on record: Rattus norvegicus; test: Percent injected dose per gram lung at 6 hr; type: functional; how it was run: as §3
# [14] = species on record: Rattus norvegicus; test: Percent injected dose per gram spleen at 1 hr; type: functional; how it was run: as §3
# [15] = species on record: Rattus norvegicus; test: Percent injected dose per gram spleen at 1 hr with unlabeled estradiol; type: functional; how it was run: as §4
# [16] = species on record: Rattus norvegicus; test: Percent injected dose per gram spleen at 3h; type: functional; how it was run: as §3
# [17] = species on record: Rattus norvegicus; test: Percent injected dose per gram thyroid at 1 hr; type: functional, Thyroid gland; how it was run: as §3
# [18] = species on record: Rattus norvegicus; test: Percent injected dose per gram thyroid at 1 hr with unlabeled estradiol; type: functional, Thyroid gland; how it was run: as §4
# [19] = species on record: Rattus norvegicus; test: Percent injected dose per gram thyroid at 3h; type: functional, Thyroid gland; how it was run: as §3
# [20] = species on record: Rattus norvegicus; test: Percent injected dose per gram thyroid at 6 hr; type: functional, Thyroid gland; how it was run: as §3
# [21] = species on record: Rattus norvegicus; test: Percent injected dose per gram Uterus at 6 hr; type: functional; how it was run: as §1
# [22] = species on record: Rattus norvegicus; test: Percent injected dose per gram blood at 1 hr; type: functional; how it was run: as §2
# [23] = species on record: Rattus norvegicus; test: Percent injected dose per gram blood at 1 hr with unlabeled estradiol; type: functional; how it was run: as §2
# [24] = species on record: Rattus norvegicus; test: Percent injected dose per gram blood at 3h; type: functional; how it was run: as §1
# [25] = species on record: Rattus norvegicus; test: Percent injected dose per gram blood at 6 hr; type: functional; how it was run: as §1
# [26] = species on record: Rattus norvegicus; test: Percent injected dose per gram esophagus at 1 hr; type: functional; how it was run: as §2
# [27] = species on record: Rattus norvegicus; test: Percent injected dose per gram esophagus at 1 hr with unlabeled estradiol; type: functional; how it was run: as §2
# [28] = species on record: Rattus norvegicus; test: Percent injected dose per gram Muscle at 1 hr with unlabeled estradiol; type: functional; how it was run: as §2
# [29] = species on record: Rattus norvegicus; test: Percent injected dose per gram Muscle at 3h; type: functional; how it was run: as §1
# [30] = species on record: Rattus norvegicus; test: Percent injected dose per gram Muscle at 6 hr; type: functional; how it was run: as §1
# [31] = species on record: Rattus norvegicus; test: Percent injected dose per gram Ovaries at 1 hr; type: functional; how it was run: as §2
# [32] = species on record: Rattus norvegicus; test: Percent injected dose per gram Ovaries at 1 hr with unlabeled estradiol; type: functional; how it was run: as §2
# [33] = species on record: Rattus norvegicus; test: Percent injected dose per gram Ovaries at 3h; type: functional; how it was run: as §1
# [34] = species on record: Rattus norvegicus; test: Percent injected dose per gram Ovaries at 6 hr; type: functional; how it was run: as §1
# [35] = species on record: Rattus norvegicus; test: Percent injected dose per gram Uterus at 1 hr; type: functional; how it was run: as §2
# [36] = species on record: Rattus norvegicus; test: Percent injected dose per gram Uterus at 1 hr with unlabeled estradiol; type: functional; how it was run: as §2
# [37] = Ovary/blood distribution ratio was determined in immature female rats at 6 hr; type: functional; how it was run: as §1
# [38] = Ovary/blood distribution ratio was determined in immature female rats at 1 hr; type: functional; how it was run: as §2
# [39] = Ovary/blood distribution ratio was determined in immature female rats at 1 hr with unlabeled estradiol; type: functional; how it was run: as §2
# [40] = Ovary/blood distribution ratio was determined in immature female rats at 3h; type: functional; how it was run: as §1
smiles,measurement,setting,value
C[C@]12CC[C@@H]3c4ccc(O)cc4CC[C@H]3[C@@H]1C[C@@H](I)[C@@H]2O,Injected dose,[1],0.32%
same,Injected dose,[2],0.14%
same,Injected dose,[3],1.48%
same,Injected dose,[4],2.77%
same,Injected dose,[5],0.94%
same,Injected dose,[6],2.37%
same,Injected dose,[7],4.91%
same,Injected dose,[8],1.96%
same,Injected dose,[9],0.9%
same,Injected dose,[10],0.75%
same,Injected dose,[11],1.76%
same,Injected dose,[12],0.36%
same,Injected dose,[13],0.14%
same,Injected dose,[14],0.43%
same,Injected dose,[15],0.79%
same,Injected dose,[16],0.18%
same,Injected dose,[17],7.46%
same,Injected dose,[18],11.9%
same,Injected dose,[19],190.9%
same,Injected dose,[20],276.6%
same,Injected dose,[21],1.57%
same,Injected dose,[22],0.47%
same,Injected dose,[23],1.22%
same,Injected dose,[24],0.46%
same,Injected dose,[25],0.22%
same,Injected dose,[26],0.49%
same,Injected dose,[27],1.07%
same,Injected dose,[28],0.92%
same,Injected dose,[29],0.15%
same,Injected dose,[30],0.05%
same,Injected dose,[31],4.17%
same,Injected dose,[32],2.47%
same,Injected dose,[33],1.75%
same,Injected dose,[34],0.52%
same,Injected dose,[35],9.59%
same,Injected dose,[36],1.81%
same,Ratio,[37],2.49
same,Ratio,[38],3.02
same,Ratio,[39],1.36
same,Ratio,[40],2.03
